Experimental data pooled from the literature.
Lines come from different studies, so protocols differ.
Target: Inhibitor of nuclear factor kappa-B kinase subunit beta (IKBKB, Homo sapiens, UniProt O14920)

Cn1c2c(Cl)c(Cl)ccc2c2cn[nH]c(=O)c21 — ΔTm (thermal stability; DSF; 10 µM): -0.1 °C
COc1cc(Cl)c(C(=O)N[C@@H](CN[C@H]2CC[C@@H](N)CC2)Cc2ccc(C#N)cc2)cc1-c1ccc(CN[C@H](C)c2ccc(C)cc2)o1 — remaining activity (enzyme activity; inhibitor; 1 µM): 88%
Clc1ccc(Nc2nnc(Cc3ccncc3)c3ccccc23)cc1 — remaining signal (cell-free assay; 0.5 µM): 85.6%
Cn1c2c(c3ccc(Cl)c(Cl)c31)C(C#N)C(C)(C)NC2=O (centres unmarked) — ΔTm (thermal stability; DSF; 10 µM): -0.4 °C
Nc1nc(Nc2ccccc2)sc1C(=O)c1c(F)cccc1F — remaining activity (enzyme activity; inhibitor; 10 µM): 82%
CN(C)C1CCN(CC#Cc2nn(C3CCCC3)c3nc(NCc4ccccc4)ncc23)C1 (centres unmarked) — inhibition (enzyme activity; inhibitor; FRET; 10 µM): 2%
COc1ccc2c(c1)O[C@@H](c1ccc(OC)c(OC)c1)C[C@H]2NC(=O)C1(c2ccc3c(c2)OC(F)(F)O3)CC1 — remaining binding (cell-free assay; competition with immobilised ligand; 1 µM): 95%
CCN(CC)CCNC(=O)c1c(C)[nH]c(/C=C2\C(=O)Nc3ccc(F)cc32)c1C — inhibition (enzyme activity; inhibitor; 0.3 µM): -1%
O=C(Nc1cccnn1)N1CC(C/C=C/c2cncc(Oc3ccc(C(F)(F)F)cn3)n2)C1 — remaining binding (cell-free assay; competition with immobilised ligand; 1 µM): 94%
CCCS(=O)(=O)Nc1ccc(F)c(C(=O)c2c[nH]c3ncc(-c4ccc(Cl)cc4)cc23)c1F — inhibition (enzyme activity; inhibitor; 1 µM): < 10%
Cn1c2c(Cl)c(Cl)ccc2c2cc(N)[nH]c(=O)c21 — ΔTm (thermal stability; DSF; 10 µM): -0.6 °C
N#CC1(c2ccccn2)CCN(Cc2cc(C(=O)N3CCCC3)c(=O)n3ccccc23)CC1 — remaining binding (cell-free assay; competition with immobilised ligand; 1 µM): 99%
CC(C)(C)c1nc(-c2cccc(NS(=O)(=O)c3c(F)cccc3F)c2F)c(-c2ccnc(N)n2)s1 — remaining activity (enzyme activity; inhibitor; radiometric; 1 µM): 94%
FC(F)(F)Oc1cccc(-c2cnc3ccc(-c4ccncc4)nn23)c1 — activity vs control (enzyme activity; inhibitor; radiometric; 1 µM): 94%
CS(=O)(=O)Nc1cccc(-c2csc(NC(=O)CSc3nc4nccnc4c(=O)n3CCc3ccccc3)n2)c1 — inhibition (enzyme activity; inhibitor; 10 µM): 4%
Cc1ccc(NC(=O)c2ccc(CN3CCN(C)CC3)cc2)cc1Nc1nc(-c2cccnc2)cs1 — remaining signal (cell-free assay; 0.5 µM): 97.8%
CNC(=O)c1cc(Oc2ccc(NC(=O)Nc3ccc(Cl)c(C(F)(F)F)c3)cc2)ccn1 — inhibition (enzyme activity; inhibitor; 0.3 µM): -5%
CC(C)(O)[C@H]1CC[C@H](Nc2ccc3ncc(-c4cccc(C(F)(F)F)c4)n3n2)CC1 — remaining activity (enzyme activity; inhibitor; 1 µM): 95.4%
O=C1Nc2ccc(Cl)cc2C1=Cc1cc(Cl)c(O)c(Cl)c1 — remaining signal (cell-free assay; 0.5 µM): 93.6%
Nc1ncnc2occ(-c3ccc(NC(=O)Nc4cc(C(F)(F)F)ccc4F)cc3)c12 — remaining activity (enzyme activity; inhibitor; 20 µM): 0.55%
CCS(=O)(=O)c1cc2cc(C[C@@](O)(CC(C)(C)c3ccc(F)cc3C(N)=O)C(F)(F)F)[nH]c2cn1 — remaining binding (cell-free assay; competition with immobilised ligand; 1 µM): 83%
COc1cccc2c(NCc3ccccc3)nc(-n3c(N)nc4ccccc43)nc12 — inhibition (target engagement in cells; inhibitor; chemoproteomics; 20 mM): -13.4%
Cc1ccc(Nc2nccc(N(C)c3ccc4c(C)n(C)nc4c3)n2)cc1S(N)(=O)=O — inhibition (enzyme activity; inhibitor; 0.3 µM): 3%
O=c1c2ccccc2[nH]c(=S)n1CCN1CCC(=C(c2ccc(F)cc2)c2ccc(F)cc2)CC1 — remaining activity (enzyme activity; inhibitor; 0.5 µM): 99.5%
CN(c1ncccc1CNc1nc(Nc2ccc3c(c2)CC(=O)N3)ncc1C(F)(F)F)S(C)(=O)=O — inhibition (enzyme activity; inhibitor; 1 µM): 12.7%
O=C(Nc1cnn(-c2csc(C(=O)NC3COC3)c2)c1)Nc1c(F)cccc1Cl — remaining activity (enzyme activity; inhibitor; 5 µM): 94.7%
Cn1c2c(c3ccc(Cl)c(Cl)c31)C(C#N)C1(CCOCC1)NC2=O (centres unmarked) — ΔTm (thermal stability; DSF; 10 µM): -0.4 °C
Oc1cccc(-c2nc(N3CCOCC3)c3oc4ncccc4c3n2)c1 — remaining activity (enzyme activity; inhibitor; 10 µM): 74%
N#CC1c2c([nH]c3c(Cl)c(Cl)ccc23)C(=O)NC12CCCCC2 (racemic) — ΔTm (thermal stability; DSF; 10 µM): 0.6 °C
Cc1cc(NC(=O)c2cccc3cc(-c4cccc5[nH]nc(N)c45)ccc23)ccc1F — activity vs control (enzyme activity; inhibitor; 0.1 µM): 106%
COc1cc2ncnc(Nc3ccc(Oc4ccccc4)c(C)c3C)c2cc1OC — inhibition (enzyme activity; inhibitor; 1 µM): 3%
C[C@@H]1CN(c2cc(-c3nn(C)c4ccc(OC5(C)CC5)cc34)ncn2)C[C@H](C)O1 — remaining binding (cell-free assay; competition with immobilised ligand; 1 µM): 76%
CCCOc1ccc(OC)c(F)c1C(=O)c1ccc(C(=O)N[C@@H]2CNC[C@H]2NC(=O)c2ccc3[nH]ncc3c2)cc1 — remaining activity (enzyme activity; inhibitor; 10 µM): 62%
CCCCN(CCCC)C(=O)CN1C[C@@H](c2cc(OC)c3c(c2)OCO3)[C@H](C(=O)O)[C@H]1CC(C)(C)CCC — remaining binding (cell-free assay; competition with immobilised ligand; 1 µM): 100%
Cc1sc(C(=O)NC2COC2)cc1-n1cc(NC(=O)Nc2c(F)cccc2Cl)cn1 — remaining activity (enzyme activity; inhibitor; 10 µM): 86.8%
Cn1c(=O)n(-c2ccc(C(C)(C)C#N)cc2)c2c3cc(-c4cnc5ccccc5c4)ccc3ncc21 — remaining activity (enzyme activity; inhibitor; 10 µM): 92%
Cc1ccc(C(=O)Nc2ccc(CN3CCN(C)CC3)c(C(F)(F)F)c2)cc1C#Cc1cnc2cccnn12 — remaining activity (enzyme activity; inhibitor; 23.5 nM): 37%
CCOCCn1cc(C(=O)Nc2ccc(-n3nc(-c4cccnc4)cc3C(F)(F)F)cn2)ccc1=O — remaining binding (cell-free assay; competition with immobilised ligand; 1 µM): 100%
COc1cc(Nc2cnc(C#N)c(O[C@H](C)CN(C)C)n2)ncc1-c1cnn(C)c1 — remaining activity (enzyme activity; inhibitor; radiometric; 1 µM): 96%
NS(=O)(=O)c1cc(NC(=O)C2(c3ccccc3Cl)CC2)ccc1Oc1cccc(Cl)c1 — remaining binding (cell-free assay; competition with immobilised ligand; 1 µM): 70%
COc1cc2ncnc(Nc3ccc(F)c(Cl)c3)c2cc1OCCCN1CCOCC1 — remaining signal (cell-free assay; 0.5 µM): 86.5%
